≈ marks a conversion by molar mass, not a printed value.
Experiments:
Assay type in all cases: functional
[1] = test system: Staphylococcus aureus; assay: Antibacterial activity against Staphylococcus aureus 1218 after 18 to 24 hrs by agar dilution method
Outline: (§1)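 MICs were determined by agar dilution on test agar. An overnight tryptosoy broth culture was diluted in the same broth to about 10⁶ cells/mL and spotted with an inoculating device onto agar containing serial twofold dilutions of compound. Plates were incubated at 37 °C for 18–20 h, and the MIC was the lowest concentration with no visible growth.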

[2] = test system: Staphylococcus; assay: Antibacterial activity against coagulase negative Staphylococcus after 18 to 24 hrs by agar dilution method
Outline: (§2)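 Agar dilution on test agar holding serial twofold dilutions of compound. Overnight tryptosoy broth cultures were diluted in the same broth to about 10⁶ cells/mL and spotted with an inoculating device. Plates were incubated at 37 °C for 18–20 h.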

[3] = test system: Enterococcus faecalis; assay: Antibacterial activity against Enterococcus faecalis 2347 after 18 to 24 hrs by agar dilution method; outline: as §1
[4] = test system: Streptococcus pyogenes; assay: Antibacterial activity against Streptococcus pyogenes 9889 after 18 to 24 hrs by agar dilution method; outline: as §2
[5] = test system: Streptococcus agalactiae; assay: Antibacterial activity against Streptococcus agalactiae 32 after 18 to 24 hrs by agar dilution method; outline: as §1
[6] = test system: Streptococcus pneumoniae; assay: Antibacterial activity against Streptococcus pneumoniae 0025 after 18 to 24 hrs by agar dilution method; outline: as §1
[7] = test system: Haemophilus influenzae; assay: Antibacterial activity against Haemophilus influenzae 1210 after 18 to 24 hrs by agar dilution method; outline: as §1
[8] = test system: Escherichia coli; assay: Antibacterial activity against Escherichia coli 04 after 18 to 24 hrs by agar dilution method; outline: as §1
[9] = test system: Klebsiella pneumoniae; assay: Antibacterial activity against Klebsiella pneumoniae 523 after 18 to 24 hrs by agar dilution method; outline: as §1
[10] = test system: Citrobacter freundii; assay: Antibacterial activity against Citrobacter freundii 323 after 18 to 24 hrs by agar dilution method; outline: as §1
[11] = test system: Enterobacter cloacae; assay: Antibacterial activity against Enterobacter cloacae 34 after 18 to 24 hrs by agar dilution method; outline: as §1
[12] = test system: Serratia marcescens; assay: Antibacterial activity against Serratia marcescens 3349 after 18 to 24 hrs by agar dilution method; outline: as §1
[13] = test system: Acinetobacter baumannii; assay: Antibacterial activity against Acinetobacter baumannii 2289 after 18 to 24 hrs by agar dilution method; outline: as §1
[14] = test system: Pseudomonas aeruginosa; assay: Antibacterial activity against Pseudomonas aeruginosa 5455 after 18 to 24 hrs by agar dilution method; outline: as §1

Row | SMILES | MIC [1] [µg/mL] | MIC [2] [µg/mL] | MIC [3] [µg/mL] | MIC [4] [µg/mL] | MIC [5] [µg/mL] | MIC [6] [µg/mL] | MIC [7] [µg/mL] | MIC [8] [µg/mL] | MIC [9] [µg/mL] | MIC [10] [µg/mL] | MIC [11] [µg/mL] | MIC [12] [µg/mL] | MIC [13] [µg/mL] | MIC [14] [µg/mL]
1 | CCN1CCN(C[C@@H]2C[C@H](SC3=C(C(=O)O)N4C(=O)C([C@@H](C)O)C4[C@H]3C)CN2)S1(=O)=O (stereo not given in full) | 25 (≈ 52.7 µM) | 0.198 (≈ 0.417 µM) | 6.25 (≈ 13.2 µM) | 0.02 (≈ 0.0421 µM) | 0.04 (≈ 0.0843 µM) | 0.04 (≈ 0.0843 µM) | 12.5 (≈ 26.3 µM) | 0.098 (≈ 0.206 µM) | 0.198 (≈ 0.417 µM) | 0.098 (≈ 0.206 µM) | 0.098 (≈ 0.206 µM) | 0.098 (≈ 0.206 µM) | 25 (≈ 52.7 µM) | 12.5 (≈ 26.3 µM)
2 | CC1CN(C[C@@H]2C[C@H](SC3=C(C(=O)O)N4C(=O)C([C@@H](C)O)C4[C@H]3C)CN2)S(=O)(=O)N1 (stereo not given in full) | 25 (≈ 54.3 µM) | 0.391 (≈ 0.849 µM) | 25 (≈ 54.3 µM) | 0.04 (≈ 0.0868 µM) | 0.04 (≈ 0.0868 µM) | 0.04 (≈ 0.0868 µM) | 12.5 (≈ 27.1 µM) | 0.198 (≈ 0.43 µM) | 0.198 (≈ 0.43 µM) | 0.198 (≈ 0.43 µM) | 0.195 (≈ 0.423 µM) | 0.195 (≈ 0.423 µM) | 25 (≈ 54.3 µM) | 25 (≈ 54.3 µM)
3 | C[C@@H](O)C1C(=O)N2C(C(=O)O)=C(S[C@@H]3CN[C@H](CN4CCOS4(=O)=O)C3)[C@H](C)C12 (stereo not given in full) | 3.12 (≈ 6.97 µM) | 0.098 (≈ 0.219 µM) | 6.25 (≈ 14 µM) | 0.02 (≈ 0.0447 µM) | 0.02 (≈ 0.0447 µM) | 0.013 (≈ 0.029 µM) | 6.25 (≈ 14 µM) | 0.049 (≈ 0.109 µM) | 0.098 (≈ 0.219 µM) | 0.195 (≈ 0.436 µM) | 0.098 (≈ 0.219 µM) | 0.198 (≈ 0.442 µM) | 12.5 (≈ 27.9 µM) | 12.5 (≈ 27.9 µM)

Now from value to molecule:

Row | MIC [1] [µg/mL] | MIC [2] [µg/mL] | MIC [3] [µg/mL] | MIC [4] [µg/mL] | MIC [5] [µg/mL] | MIC [6] [µg/mL] | MIC [7] [µg/mL] | MIC [8] [µg/mL] | MIC [9] [µg/mL] | MIC [10] [µg/mL] | MIC [11] [µg/mL] | MIC [12] [µg/mL] | MIC [13] [µg/mL] | MIC [14] [µg/mL] | SMILES
4 | 3.12 (≈ 6.99 µM) | 0.098 (≈ 0.219 µM) | 6.25 (≈ 14 µM) | 0.01 (≈ 0.0224 µM) | 0.02 (≈ 0.0448 µM) | 0.02 (≈ 0.0448 µM) | 6.25 (≈ 14 µM) | 0.049 (≈ 0.11 µM) | 0.049 (≈ 0.11 µM) | 0.049 (≈ 0.11 µM) | 0.049 (≈ 0.11 µM) | 0.049 (≈ 0.11 µM) | 12.5 (≈ 28 µM) | 0.781 (≈ 1.75 µM) | C[C@@H](O)C1C(=O)N2C(C(=O)O)=C(S[C@@H]3CN[C@H](CN4CCNS4(=O)=O)C3)[C@H](C)C12 (stereo not given in full)
5 | 6.25 (≈ 13.6 µM) | 0.098 (≈ 0.213 µM) | 6.25 (≈ 13.6 µM) | 0.01 (≈ 0.0217 µM) | 0.01 (≈ 0.0217 µM) | 0.02 (≈ 0.0434 µM) | 6.25 (≈ 13.6 µM) | 0.049 (≈ 0.106 µM) | 0.049 (≈ 0.106 µM) | 0.049 (≈ 0.106 µM) | 0.049 (≈ 0.106 µM) | 0.198 (≈ 0.43 µM) | 6.25 (≈ 13.6 µM) | 1.56 (≈ 3.39 µM) | C[C@@H](O)C1C(=O)N2C(C(=O)O)=C(S[C@@H]3CN[C@H](CN4CCCNS4(=O)=O)C3)[C@H](C)C12 (stereo not given in full)

From ChEMBL document CHEMBL1147968, “Novel lbeta-methylcarbapenems having cyclic sulfonamide moieties: synthesis and evaluation of in vitro antibacterial activity” (2007)
